Test results from ChEMBL document CHEMBL4118021, “Studies of TAK1-centered polypharmacology with novel covalent TAK1 inhibitors” (Bioorg Med Chem, 2017).
Activity calls are given as the source filed them. The calls are words filed in the database; no cut-off is given here.

Experiments:
[1] = target: T1, Dual specificity mitogen-activated protein kinase kinase 3 (Homo sapiens) (UniProt P46734); assay: Inhibition of full length human MEK3 (1 to 318 residues) expressed in mammalian expression system assessed as enzyme activity at 10 uM by KINOMEScan assay relative to control; parameters: scale not given: the % may be the effect or the level left
T1 sequence (whole entry): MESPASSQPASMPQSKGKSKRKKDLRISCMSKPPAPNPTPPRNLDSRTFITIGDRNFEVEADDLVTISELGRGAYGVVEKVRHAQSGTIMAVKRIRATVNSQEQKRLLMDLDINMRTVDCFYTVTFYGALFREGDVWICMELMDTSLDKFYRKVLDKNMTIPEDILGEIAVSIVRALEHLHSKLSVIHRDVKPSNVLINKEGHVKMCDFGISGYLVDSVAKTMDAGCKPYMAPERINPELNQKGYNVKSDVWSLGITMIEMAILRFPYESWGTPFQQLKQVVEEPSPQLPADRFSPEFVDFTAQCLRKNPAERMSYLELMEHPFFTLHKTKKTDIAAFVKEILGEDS
Outline: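 In vitro ATP-site competition binding assay (KinomeScan) across a panel of 456 kinases. Compound was tested at 1 and 10 μM. The read-out is the binding inhibition score relative to control.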

[2] = target: Serine/threonine-protein kinase TAO2 (Homo sapiens) (UniProt Q9UL54); assay: Inhibition of TAO2 in human SKCO1 cells at 1 uM after 4 hrs using biotin labeled DVKAGNILLSEPGLVK probe by mass-spectrometric analysis relative to control; assay type: cell-based
[3] = target: Fructose-bisphosphate aldolase C (Homo sapiens) (UniProt P09972); assay: Binding affinity to ALDOC in human NCI-H358 cells at 1 uM by mass spectrometry based pull down assay; assay type: cell-based
[4] = target: Translocon-associated protein subunit delta (Homo sapiens) (UniProt P51571); assay: Binding affinity to SSR4 in human NCI-H23 cells at 1 uM by mass spectrometry based pull down assay; assay type: cell-based
[5] = target: Delta-1-pyrroline-5-carboxylate synthase (Homo sapiens) (UniProt P54886); assay: Binding affinity to ALDH18A1 in human NCI-H23 cells at 1 uM by mass spectrometry based pull down assay; assay type: cell-based
Outline: (§1)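 NCI-H23 or NCI-H358 cells were grown and lysed. Lysates were incubated overnight at 4 °C with 1 μM biotinylated covalent probe or DMSO, then pulled down on streptavidin beads. Proteins were run on polyacrylamide gels and stained with Coomassie. Bands were excised, digested and identified by mass spectrometry.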

[6] = target: X antigen family member 1 (Homo sapiens) (UniProt Q9HD64); assay: Binding affinity to XAGE1B in human NCI-H23 cells at 1 uM by mass spectrometry based pull down assay; assay type: cell-based
[7] = target: A-kinase anchor protein 12 (Homo sapiens) (UniProt Q02952); assay: Binding affinity to AKAP12 in human NCI-H23 cells at 1 uM by mass spectrometry based pull down assay; assay type: cell-based; outline: as §1
[8] = target: Vesicle-fusing ATPase (Homo sapiens) (UniProt P46459); assay: Binding affinity to NSF in human NCI-H358 cells at 1 uM by mass spectrometry based pull down assay; assay type: cell-based
[9] = target: Amidophosphoribosyltransferase (Homo sapiens) (UniProt Q06203); assay: Binding affinity to PPAT in human NCI-H358 cells at 1 uM by mass spectrometry based pull down assay; assay type: cell-based
[10] = target: T2, Dual specificity mitogen-activated protein kinase kinase 5 (Homo sapiens) (UniProt Q13163); assay: Binding affinity to MAP2K5 in human NCI-H358 cells at 1 uM by mass spectrometry based pull down assay; assay type: cell-based
T2 sequence (whole entry): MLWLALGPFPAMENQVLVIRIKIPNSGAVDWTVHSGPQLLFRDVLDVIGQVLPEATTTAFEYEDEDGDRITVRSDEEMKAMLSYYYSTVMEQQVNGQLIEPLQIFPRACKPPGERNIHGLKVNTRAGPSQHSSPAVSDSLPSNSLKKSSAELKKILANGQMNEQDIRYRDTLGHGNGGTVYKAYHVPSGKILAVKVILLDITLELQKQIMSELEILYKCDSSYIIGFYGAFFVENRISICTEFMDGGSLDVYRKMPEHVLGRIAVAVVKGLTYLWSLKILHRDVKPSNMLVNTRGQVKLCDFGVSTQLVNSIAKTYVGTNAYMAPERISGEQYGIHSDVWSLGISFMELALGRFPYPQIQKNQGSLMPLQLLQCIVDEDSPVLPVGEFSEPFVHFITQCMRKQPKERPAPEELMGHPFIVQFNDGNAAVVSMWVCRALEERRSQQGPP

[11] = target: ADP/ATP translocase 2 (Homo sapiens) (UniProt P05141); assay: Binding affinity to SLC25A5 in human NCI-H23 cells at 1 uM by mass spectrometry based pull down assay; assay type: cell-based
[12] = target: Mitogen-activated protein kinase 6 (Homo sapiens) (UniProt Q16659); assay: Binding affinity to MAPK6 in human NCI-H358 cells at 1 uM by mass spectrometry based pull down assay; assay type: cell-based
[13] = target: Cyclin-dependent kinase 5 (Homo sapiens) (UniProt Q00535); assay: Binding affinity to CDK5 in human NCI-H23 cells at 1 uM by mass spectrometry based pull down assay; assay type: cell-based
[14] = target: TGF-beta-activated kinase 1 and MAP3K7-binding protein 1 (Homo sapiens) (UniProt Q15750); assay: Binding affinity to TAB1 in human NCI-H23 cells at 1 uM by mass spectrometry based pull down assay; assay type: cell-based
[15] = target: Melanoma-associated antigen 4 (Homo sapiens) (UniProt P43358); assay: Binding affinity to MAGEA4 in human NCI-H23 cells at 1 uM by mass spectrometry based pull down assay; assay type: cell-based
[16] = target: Ribosomal protein S6 kinase alpha-3 (Homo sapiens) (UniProt P51812); assay: Binding affinity to RPS6KA3 in human NCI-H358 cells at 1 uM by mass spectrometry based pull down assay; assay type: cell-based
[17] = target: Leucine-rich repeat-containing protein 15 (Homo sapiens) (UniProt Q8TF66); assay: Binding affinity to LRRC15 in human NCI-H23 cells at 1 uM by mass spectrometry based pull down assay; assay type: cell-based
[18] = target: MOB kinase activator 1B (Homo sapiens) (UniProt Q7L9L4); assay: Binding affinity to MOB1B in human NCI-H23 cells at 1 uM by mass spectrometry based pull down assay; assay type: cell-based
[19] = target: 14-3-3 protein sigma (Homo sapiens) (UniProt P31947); assay: Binding affinity to SFN in human NCI-H23 cells at 1 uM by mass spectrometry based pull down assay; assay type: cell-based
[20] = target: 14-3-3 protein theta (Homo sapiens) (UniProt P27348); assay: Binding affinity to YWHAQ in human NCI-H23 cells at 1 uM by mass spectrometry based pull down assay; assay type: cell-based
[21] = target: UV radiation resistance-associated gene protein (Homo sapiens) (UniProt Q9P2Y5); assay: Binding affinity to UVRAG in human NCI-H23 cells at 1 uM by mass spectrometry based pull down assay; assay type: cell-based
[22] = target: ATP-dependent 6-phosphofructokinase, muscle type (Homo sapiens) (UniProt P08237); assay: Binding affinity to PFKM in human NCI-H23 cells at 1 uM by mass spectrometry based pull down assay; assay type: cell-based
[23] = target: TBC1 domain family member 15 (Homo sapiens) (UniProt Q8TC07); assay: Binding affinity to TBC1D15 in human NCI-H23 cells at 1 uM by mass spectrometry based pull down assay; assay type: cell-based
Sequence of TBC1 domain family member 15 (Homo sapiens) (Q8TC07 whole entry, the tested form may be a part): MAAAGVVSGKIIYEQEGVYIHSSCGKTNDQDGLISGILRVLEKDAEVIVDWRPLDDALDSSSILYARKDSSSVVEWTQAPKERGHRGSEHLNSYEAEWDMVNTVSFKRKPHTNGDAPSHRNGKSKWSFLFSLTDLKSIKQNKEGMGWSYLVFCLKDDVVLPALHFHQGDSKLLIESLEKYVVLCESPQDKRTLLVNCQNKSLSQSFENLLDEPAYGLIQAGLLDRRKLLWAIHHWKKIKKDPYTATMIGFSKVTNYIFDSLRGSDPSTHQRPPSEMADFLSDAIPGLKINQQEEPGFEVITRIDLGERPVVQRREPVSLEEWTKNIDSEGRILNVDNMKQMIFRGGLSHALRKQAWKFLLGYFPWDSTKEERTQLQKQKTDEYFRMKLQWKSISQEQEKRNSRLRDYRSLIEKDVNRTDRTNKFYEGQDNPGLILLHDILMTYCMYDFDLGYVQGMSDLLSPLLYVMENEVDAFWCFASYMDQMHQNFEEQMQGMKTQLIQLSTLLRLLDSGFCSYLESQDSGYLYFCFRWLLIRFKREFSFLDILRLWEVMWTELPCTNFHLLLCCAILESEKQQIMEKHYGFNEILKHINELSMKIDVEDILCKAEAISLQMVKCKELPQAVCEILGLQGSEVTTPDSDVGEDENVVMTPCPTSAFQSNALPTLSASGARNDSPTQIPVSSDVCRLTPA

Sequence of UV radiation resistance-associated gene protein (Homo sapiens) (Q9P2Y5 whole entry): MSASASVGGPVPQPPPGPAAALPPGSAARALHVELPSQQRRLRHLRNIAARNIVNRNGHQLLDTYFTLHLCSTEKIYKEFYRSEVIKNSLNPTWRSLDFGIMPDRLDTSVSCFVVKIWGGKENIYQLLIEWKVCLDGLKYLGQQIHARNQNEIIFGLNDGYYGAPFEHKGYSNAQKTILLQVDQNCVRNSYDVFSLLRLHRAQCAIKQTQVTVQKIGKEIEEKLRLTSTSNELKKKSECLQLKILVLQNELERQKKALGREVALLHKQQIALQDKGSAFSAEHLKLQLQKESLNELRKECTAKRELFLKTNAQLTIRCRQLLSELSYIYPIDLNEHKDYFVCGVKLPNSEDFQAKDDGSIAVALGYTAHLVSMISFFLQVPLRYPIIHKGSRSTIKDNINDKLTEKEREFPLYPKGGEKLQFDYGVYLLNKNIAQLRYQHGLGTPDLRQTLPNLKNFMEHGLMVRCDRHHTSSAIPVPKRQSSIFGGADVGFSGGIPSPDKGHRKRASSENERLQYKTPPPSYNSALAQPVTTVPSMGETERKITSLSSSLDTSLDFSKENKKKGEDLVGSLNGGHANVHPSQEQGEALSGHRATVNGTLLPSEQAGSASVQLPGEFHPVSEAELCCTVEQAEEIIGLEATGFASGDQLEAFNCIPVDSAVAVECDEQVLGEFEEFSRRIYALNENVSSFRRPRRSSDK
Sequence of ADP/ATP translocase 2 (Homo sapiens) (P05141 whole entry): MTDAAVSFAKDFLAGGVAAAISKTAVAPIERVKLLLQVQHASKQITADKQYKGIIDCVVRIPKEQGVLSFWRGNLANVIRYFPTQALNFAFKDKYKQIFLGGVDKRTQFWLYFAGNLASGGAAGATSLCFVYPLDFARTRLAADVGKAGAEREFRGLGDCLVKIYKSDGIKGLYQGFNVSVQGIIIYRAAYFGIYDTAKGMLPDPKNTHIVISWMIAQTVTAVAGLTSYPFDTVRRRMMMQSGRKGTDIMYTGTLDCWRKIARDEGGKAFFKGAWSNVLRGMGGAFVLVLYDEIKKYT
Sequence of MOB kinase activator 1B (Homo sapiens) (Q7L9L4 whole entry): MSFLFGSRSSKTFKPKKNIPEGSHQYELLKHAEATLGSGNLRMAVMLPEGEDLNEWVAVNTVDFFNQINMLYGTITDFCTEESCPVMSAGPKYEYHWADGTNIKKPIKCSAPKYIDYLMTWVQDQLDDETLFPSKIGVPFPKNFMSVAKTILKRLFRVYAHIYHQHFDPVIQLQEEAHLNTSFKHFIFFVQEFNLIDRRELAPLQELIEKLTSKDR
Sequence of Fructose-bisphosphate aldolase C (Homo sapiens) (P09972 whole entry): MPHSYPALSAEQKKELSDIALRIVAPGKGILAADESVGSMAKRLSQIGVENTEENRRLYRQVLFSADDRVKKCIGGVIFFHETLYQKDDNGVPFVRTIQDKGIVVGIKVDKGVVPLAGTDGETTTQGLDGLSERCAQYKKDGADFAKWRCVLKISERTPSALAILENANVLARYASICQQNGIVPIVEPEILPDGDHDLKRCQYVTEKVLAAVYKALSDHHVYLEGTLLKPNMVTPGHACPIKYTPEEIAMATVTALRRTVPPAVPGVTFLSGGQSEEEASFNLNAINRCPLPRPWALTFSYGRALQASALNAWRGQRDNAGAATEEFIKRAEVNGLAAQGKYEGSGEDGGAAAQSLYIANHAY
Sequence of Vesicle-fusing ATPase (Homo sapiens) (P46459 whole entry): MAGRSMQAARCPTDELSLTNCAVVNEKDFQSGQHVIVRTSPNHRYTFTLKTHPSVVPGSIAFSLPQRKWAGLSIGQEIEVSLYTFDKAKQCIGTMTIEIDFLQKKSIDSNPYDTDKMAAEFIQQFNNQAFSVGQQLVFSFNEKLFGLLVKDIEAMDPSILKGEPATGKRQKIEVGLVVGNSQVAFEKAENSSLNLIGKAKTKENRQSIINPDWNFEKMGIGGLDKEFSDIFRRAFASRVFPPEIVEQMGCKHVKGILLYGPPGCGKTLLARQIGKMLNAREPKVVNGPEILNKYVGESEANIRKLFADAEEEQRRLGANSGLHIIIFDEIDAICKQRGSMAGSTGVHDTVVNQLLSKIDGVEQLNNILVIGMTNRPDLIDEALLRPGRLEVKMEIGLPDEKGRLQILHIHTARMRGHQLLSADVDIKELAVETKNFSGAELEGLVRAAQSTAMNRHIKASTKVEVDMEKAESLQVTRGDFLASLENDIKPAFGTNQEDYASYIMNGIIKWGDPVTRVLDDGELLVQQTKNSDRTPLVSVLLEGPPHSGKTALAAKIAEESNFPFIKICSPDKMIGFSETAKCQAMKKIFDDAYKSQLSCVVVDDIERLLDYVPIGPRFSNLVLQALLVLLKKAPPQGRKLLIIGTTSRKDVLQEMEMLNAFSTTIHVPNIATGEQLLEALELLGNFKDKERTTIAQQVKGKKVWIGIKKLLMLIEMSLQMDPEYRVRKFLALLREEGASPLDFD
Sequence of 14-3-3 protein sigma (Homo sapiens) (P31947 whole entry): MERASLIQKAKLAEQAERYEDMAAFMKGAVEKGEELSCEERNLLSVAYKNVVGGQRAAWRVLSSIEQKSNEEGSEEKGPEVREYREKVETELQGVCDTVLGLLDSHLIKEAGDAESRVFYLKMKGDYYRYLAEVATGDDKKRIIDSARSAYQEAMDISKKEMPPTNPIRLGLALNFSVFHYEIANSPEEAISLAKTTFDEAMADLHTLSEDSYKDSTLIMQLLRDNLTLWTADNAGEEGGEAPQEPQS
Sequence of Translocon-associated protein subunit delta (Homo sapiens) (P51571 whole entry): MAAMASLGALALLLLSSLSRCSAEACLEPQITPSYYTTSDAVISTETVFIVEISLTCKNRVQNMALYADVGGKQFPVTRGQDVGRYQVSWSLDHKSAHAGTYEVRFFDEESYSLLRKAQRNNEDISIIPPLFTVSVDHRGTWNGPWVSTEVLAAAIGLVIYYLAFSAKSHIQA
Sequence of X antigen family member 1 (Homo sapiens) (Q9HD64 whole entry): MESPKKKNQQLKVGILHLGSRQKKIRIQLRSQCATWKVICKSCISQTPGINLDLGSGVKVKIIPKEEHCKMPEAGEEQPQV
Sequence of Serine/threonine-protein kinase TAO2 (Homo sapiens) (Q9UL54 whole entry): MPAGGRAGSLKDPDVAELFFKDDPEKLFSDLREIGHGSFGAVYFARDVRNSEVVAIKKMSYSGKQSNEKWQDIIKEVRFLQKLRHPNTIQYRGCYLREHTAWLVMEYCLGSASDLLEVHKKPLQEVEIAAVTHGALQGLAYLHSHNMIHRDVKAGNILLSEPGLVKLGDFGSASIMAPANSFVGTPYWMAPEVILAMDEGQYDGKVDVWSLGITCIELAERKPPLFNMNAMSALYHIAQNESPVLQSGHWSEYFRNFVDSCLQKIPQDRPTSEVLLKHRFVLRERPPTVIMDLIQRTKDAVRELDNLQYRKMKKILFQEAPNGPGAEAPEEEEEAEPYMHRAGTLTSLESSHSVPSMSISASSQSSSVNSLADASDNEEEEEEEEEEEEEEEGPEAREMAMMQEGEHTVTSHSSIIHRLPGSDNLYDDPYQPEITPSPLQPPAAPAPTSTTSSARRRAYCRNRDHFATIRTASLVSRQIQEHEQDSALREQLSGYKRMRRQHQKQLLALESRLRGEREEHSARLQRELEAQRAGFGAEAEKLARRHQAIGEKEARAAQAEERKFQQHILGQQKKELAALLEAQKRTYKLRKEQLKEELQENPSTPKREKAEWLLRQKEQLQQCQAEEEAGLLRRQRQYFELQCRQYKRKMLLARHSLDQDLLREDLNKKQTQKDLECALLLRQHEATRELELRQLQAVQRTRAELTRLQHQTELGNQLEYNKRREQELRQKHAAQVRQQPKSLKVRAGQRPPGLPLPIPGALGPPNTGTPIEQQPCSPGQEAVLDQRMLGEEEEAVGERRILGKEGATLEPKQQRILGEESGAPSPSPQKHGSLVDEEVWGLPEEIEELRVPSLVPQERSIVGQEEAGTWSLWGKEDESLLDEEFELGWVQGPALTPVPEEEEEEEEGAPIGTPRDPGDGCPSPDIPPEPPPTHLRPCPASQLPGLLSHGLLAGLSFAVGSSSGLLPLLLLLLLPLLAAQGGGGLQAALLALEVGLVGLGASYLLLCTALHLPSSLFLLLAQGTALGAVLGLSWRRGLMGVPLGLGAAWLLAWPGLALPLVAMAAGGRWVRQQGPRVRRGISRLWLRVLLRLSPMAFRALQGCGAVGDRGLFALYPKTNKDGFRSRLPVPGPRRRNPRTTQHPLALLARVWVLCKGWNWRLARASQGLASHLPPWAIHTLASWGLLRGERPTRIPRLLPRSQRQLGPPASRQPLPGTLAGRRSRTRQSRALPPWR

Structure (SMILES): COc1cc(O)c2c(c1)/C=C/C[C@H](O)[C@H](O)C(=O)/C=C\C[C@H](C)OC2=O
- Activity [1]: 1.4%
- inhibition [2]: -2.5%

Structure (SMILES): C=CC(=O)Nc1ccccc1Nc1nc(Nc2ccc(N3CCN(CCOCCOCCOCCNC(=O)CCCC[C@@H]4SC[C@@H]5NC(=O)N[C@@H]54)CC3)cc2)ncc1Cl
- Activity [3]: Active
- Activity [4]: Active
- Activity [5]: Active
- Activity [6]: Active
- Activity [7]: Active
- Activity [8]: Active
- Activity [9]: Active
- Activity [10]: Active
- Activity [11]: Active
- Activity [12]: Active
- Activity [13]: Active
- Activity [14]: Active
- Activity [15]: Active
- Activity [16]: Active
- Activity [17]: Active
- Activity [18]: Active
- Activity [19]: Active
- Activity [20]: Active
- Activity [21]: Active
- Activity [22]: Active
- Activity [23]: Active
